Test results reported in ChEMBL document CHEMBL3627671, “Novel derivatives of nitro-substituted salicylic acids: Synthesis, antimicrobial activity and cytotoxicity” (Bioorg Med Chem, 2015).
Converted amounts (≈) assume the structure as drawn.

What was measured:
Type in all cases: functional
[1] = system: Klebsiella pneumoniae; experiment: Antibacterial activity against Klebsiella pneumoniae D 11750/08 after 48 hrs by microdilution broth method; conditions: D 11750/08, 48 h
Procedure, shortened: (§1)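 Mueller-Hinton broth microdilution (modified M07-A07), pH 7.4 (±0.2). Compounds dissolved in DMSO, tested at final 500 to 0.49 µmol/L. Inoculum in sterile water matched to 0.5 McFarland. Incubated in the dark, humid atmosphere, 35 °C, read at 24 and 48 h visually and at 540 nm. MIC taken as ≥95% growth reduction (IC95) versus control.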

[2] = system: Pichia kudriavzevii; experiment: Antifungal activity against Candida krusei E28 after 24 hrs by microdilution broth method; conditions: E28, 24 h
Procedure, shortened: (§2)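 CLSI M27-A3 broth microdilution in RPMI 1640 with glutamine, buffered to pH 7.0 with MOPS; DMSO diluent. Yeast inoculum 5 × 10^3 ± 0.2 CFU/mL. Moulds grown on Sabouraud agar 3–10 days before spore harvest, final inoculum 0.5-5 × 10^4 CFU/mL, checked in a Bürker chamber. Incubated dark, humid, 35 °C, read at 24 and 48 h visually and at 540 nm. MIC taken as ≥80% (yeasts) or ≥50% (filamentous) growth reduction versus control.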

[3] = system: Mycobacterium kansasii; experiment: Antimycobacterial activity against Mycobacterium kansasii 6509/96 after 21 days; conditions: 6509/96, 504 h
Procedure, shortened: (§3)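 Šula's semisynthetic medium micromethod at 37 °C, read after 7, 14 and 21 days. The 1.0 McFarland suspension was diluted 10^-4. MIC determined. 6509/96 is a clinical isolate.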

[4] = system: Pseudomonas aeruginosa; experiment: Antibacterial activity against Pseudomonas aeruginosa CCM 1961 after 48 hrs by microdilution broth method; conditions: CCM 1961, 48 h; procedure, shortened: as §1
[5] = system: Mycobacterium avium; experiment: Antimycobacterial activity against Mycobacterium avium 330/80 after 21 days; conditions: 330/80, 504 h
[6] = system: Pseudomonas aeruginosa; experiment: Antibacterial activity against Pseudomonas aeruginosa CCM 1961 after 24 hrs by microdilution broth method; conditions: CCM 1961, 24 h; procedure, shortened: as §1
[7] = system: Trichophyton mentagrophytes; experiment: Antifungal activity against Trichophyton mentagrophytes 445 after 48 hrs by microdilution broth method; conditions: Trichophyton mentagrophytes, 445, 48 h
[8] = system: Aspergillus fumigatus; experiment: Antifungal activity against Aspergillus fumigatus 231 after 24 hrs by microdilution broth method; conditions: Aspergillus fumigatus, 231, 24 h; procedure, shortened: as §2
[9] = system: Staphylococcus epidermidis; experiment: Antibacterial activity against Staphylococcus epidermidis H 6966/08 after 48 hrs by microdilution broth method; conditions: H 6966/08, 48 h; procedure, shortened: as §1
[10] = system: Enterococcus sp.; experiment: Antibacterial activity against Enterococcus sp. J 14365/08 after 48 hrs by microdilution broth method; conditions: J 14365/08, 48 h; procedure, shortened: as §1
[11] = system: Trichosporon asahii; experiment: Antifungal activity against Trichosporon asahii 1188 after 48 hrs by microdilution broth method; conditions: Trichosporon asahii, 1188, 48 h; procedure, shortened: as §2
[12] = system: Escherichia coli; experiment: Antibacterial activity against Escherichia coli CCM4517 after 48 hrs by microdilution broth method; conditions: CCM4517, 48 h; procedure, shortened: as §1
[13] = system: Candida tropicalis; experiment: Antifungal activity against Candida tropicalis 156 after 24 hrs by microdilution broth method; conditions: Candida tropicalis, 156, 24 h; procedure, shortened: as §2
[14] = system: Mycobacterium kansasii; experiment: Antimycobacterial activity against Mycobacterium kansasii 6509/96 after 14 days; conditions: 6509/96, 336 h; procedure, shortened: as §3
[15] = system: Mycobacterium avium; experiment: Antimycobacterial activity against Mycobacterium avium 330/80 after 14 days; conditions: 330/80, 336 h
[16] = system: Staphylococcus aureus; experiment: Antibacterial activity against Staphylococcus aureus CCM 4516/08 after 24 hrs by microdilution broth method; conditions: CCM 4516/08, 24 h
[17] = system: Trichophyton mentagrophytes; experiment: Antifungal activity against Trichophyton mentagrophytes 445 after 24 hrs by microdilution broth method; conditions: Trichophyton mentagrophytes, 445, 24 h
[18] = system: Aspergillus fumigatus; experiment: Antifungal activity against Aspergillus fumigatus 231 after 48 hrs by microdilution broth method; conditions: Aspergillus fumigatus, 231, 48 h; procedure, shortened: as §2
[19] = system: Mycobacterium kansasii; experiment: Antimycobacterial activity against Mycobacterium kansasii 235/80 after 14 days; conditions: 235/80, 336 h; procedure, shortened: as §3
[20] = system: Candida albicans; experiment: Antifungal activity against Candida albicans ATCC 44859 after 24 hrs by microdilution broth method; conditions: ATCC 44859, 24 h; procedure, shortened: as §2
[21] = system: Trichosporon asahii; experiment: Antifungal activity against Trichosporon asahii 1188 after 24 hrs by microdilution broth method; conditions: Trichosporon asahii, 1188, 24 h; procedure, shortened: as §2
[22] = system: Lichtheimia corymbifera; experiment: Antifungal activity against Absidia corymbifera 272 after 24 hrs by microdilution broth method; conditions: Lichtheimia corymbifera, 272, 24 h; procedure, shortened: as §2
[23] = system: Klebsiella pneumoniae; experiment: Antibacterial activity against ESBL-positive Klebsiella pneumoniae J 14368/08 after 48 hrs by microdilution broth method; conditions: J 14368/08, 48 h; procedure, shortened: as §1
[24] = system: Staphylococcus aureus; experiment: Antibacterial activity against methicillin-resistant Staphylococcus aureus H 5996/08 after 48 hrs by microdilution broth method; conditions: H 5996/08, 48 h
[25] = system: Staphylococcus epidermidis; experiment: Antibacterial activity against Staphylococcus epidermidis H 6966/08 after 24 hrs by microdilution broth method; conditions: H 6966/08, 24 h; procedure, shortened: as §1
[26] = system: Mycobacterium kansasii; experiment: Antimycobacterial activity against Mycobacterium kansasii 6509/96 after 7 days; conditions: 6509/96, 168 h; procedure, shortened: as §3
[27] = system: Enterococcus sp.; experiment: Antibacterial activity against Enterococcus sp. J 14365/08 after 24 hrs by microdilution broth method; conditions: J 14365/08, 24 h; procedure, shortened: as §1
[28] = system: Staphylococcus aureus; experiment: Antibacterial activity against methicillin-resistant Staphylococcus aureus H 5996/08 after 24 hrs by microdilution broth method; conditions: H 5996/08, 24 h
[29] = system: Nakaseomyces glabratus; experiment: Antifungal activity against Candida glabrata 20/I after 24 hrs by microdilution broth method; procedure, shortened: as §2
[30] = system: Nakaseomyces glabratus; experiment: Antifungal activity against Candida glabrata 20/I after 48 hrs by microdilution broth method; procedure, shortened: as §2
[31] = system: Candida tropicalis; experiment: Antifungal activity against Candida tropicalis 156 after 48 hrs by microdilution broth method; conditions: Candida tropicalis, 156, 48 h; procedure, shortened: as §2
[32] = system: Mycobacterium tuberculosis; experiment: Antimycobacterial activity against Mycobacterium tuberculosis H37Rv 331/88 after 14 days; conditions: H37Rv 331/88, 336 h
[33] = system: Mycobacterium tuberculosis; experiment: Antimycobacterial activity against Mycobacterium tuberculosis H37Rv 331/88 after 21 days; conditions: H37Rv 331/88, 504 h
[34] = system: Klebsiella pneumoniae; experiment: Antibacterial activity against ESBL-positive Klebsiella pneumoniae J 14368/08 after 24 hrs by microdilution broth method; conditions: J 14368/08, 24 h; procedure, shortened: as §1
[35] = system: Candida albicans; experiment: Antifungal activity against Candida albicans ATCC 44859 after 48 hrs by microdilution broth method; conditions: ATCC 44859, 48 h; procedure, shortened: as §2
[36] = system: Lichtheimia corymbifera; experiment: Antifungal activity against Absidia corymbifera 272 after 48 hrs by microdilution broth method; conditions: Lichtheimia corymbifera, 272, 48 h; procedure, shortened: as §2
[37] = system: Pichia kudriavzevii; experiment: Antifungal activity against Candida krusei E28 after 48 hrs by microdilution broth method; conditions: E28, 48 h; procedure, shortened: as §2
[38] = system: Klebsiella pneumoniae; experiment: Antibacterial activity against Klebsiella pneumoniae D 11750/08 after 24 hrs by microdilution broth method; conditions: D 11750/08, 24 h; procedure, shortened: as §1
[39] = system: Mycobacterium kansasii; experiment: Antimycobacterial activity against Mycobacterium kansasii 235/80 after 7 days; conditions: 235/80, 168 h; procedure, shortened: as §3
[40] = system: Mycobacterium kansasii; experiment: Antimycobacterial activity against Mycobacterium kansasii 235/80 after 21 days; conditions: 235/80, 504 h; procedure, shortened: as §3
[41] = system: Staphylococcus aureus; experiment: Antibacterial activity against Staphylococcus aureus CCM 4516/08 after 48 hrs by microdilution broth method; conditions: CCM 4516/08, 48 h
[42] = system: Escherichia coli; experiment: Antibacterial activity against Escherichia coli CCM4517 after 24 hrs by microdilution broth method; conditions: CCM4517, 24 h; procedure, shortened: as §1

O=C(Nc1cccc([N+](=O)[O-])c1)c1ccc([N+](=O)[O-])cc1O
MIC [1]: > 250 µM
MIC [2]: > 250 µM
MIC [3]: 32 µM (≈ 9.7 µg/mL)
MIC [4]: > 250 µM
MIC [5]: 125 µM (≈ 37.9 µg/mL)
MIC [6]: > 250 µM
MIC [7]: > 250 µM
MIC [8]: > 250 µM
MIC [9]: 62.5 µM (≈ 19 µg/mL)
MIC [10]: > 250 µM
MIC [11]: > 250 µM
MIC [12]: > 250 µM
MIC [13]: > 250 µM
MIC [14]: 32 µM (≈ 9.7 µg/mL)
MIC [15]: 125 µM (≈ 37.9 µg/mL)
MIC [16]: 62.5 µM (≈ 19 µg/mL)
MIC [17]: > 250 µM
MIC [18]: > 250 µM
MIC [19]: 32 µM (≈ 9.7 µg/mL)
MIC [20]: > 250 µM
MIC [21]: > 250 µM
MIC [22]: > 250 µM
MIC [23]: > 250 µM
MIC [24]: 125 µM (≈ 37.9 µg/mL)
MIC [25]: 31.2 µM (≈ 9.48 µg/mL)
MIC [26]: 32 µM (≈ 9.7 µg/mL)
MIC [27]: > 250 µM
MIC [28]: 125 µM (≈ 37.9 µg/mL)
MIC [29]: > 250 µM
MIC [30]: > 250 µM
MIC [31]: > 250 µM
MIC [32]: 32 µM (≈ 9.7 µg/mL)
MIC [33]: 32 µM (≈ 9.7 µg/mL)
MIC [34]: > 250 µM
MIC [35]: > 250 µM
MIC [36]: > 250 µM
MIC [37]: > 250 µM
MIC [38]: > 250 µM
MIC [39]: 32 µM (≈ 9.7 µg/mL)
MIC [40]: 62.5 µM (≈ 19 µg/mL)
MIC [41]: 62.5 µM (≈ 19 µg/mL)
MIC [42]: > 250 µM
